These results are taken from article PMC4464187 (EXCLI Journal, 2014).

The structures appear in SMILES notation. Read-outs that look alike come from different tables or passages of the source.

The subject of test [1] is TNF-α levels in the plasma. Kind of test: Measurement of TNF-α production in plasma of LPS-treated SD rats. It is filed as in vivo, female Sprague Dawley rats. The conditions noted are these: LPS 5 mg/Kg i.p., blood 2 h after LPS; for TNF-α plasma level: LPS group 1623 pg/mL. The procedure, abridged: (§1)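 Female Sprague Dawley rats, 200-250 g, n = 5 per group. Oral doses are given at 12 h intervals: test compound at 20 and 40 mg/Kg, vehicle 10 % Tween 80, or dexamethasone 5 mg/Kg as positive control. LPS 5 mg/Kg is given i.p. 2 h after the final dose. Blood is taken 2 h (TNF-α) or 6 h (IL-1ß) after LPS. Plasma is assayed by rat sandwich ELISA. Mean ± SD, one-way ANOVA with Dunnett's test.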

Test [2] deals with IL-1ß levels in the plasma. The test can be described thus: Measurement of IL-1ß production in plasma of LPS-treated SD rats. It counts as in vivo, female Sprague Dawley rats. The conditions noted are these: LPS 5 mg/Kg i.p., blood 6 h after LPS; for IL-1ß plasma level: LPS group 912 pg/mL. The procedure, abridged: as §1
The test system of test [3] is TNF-α production in LPS stimulated RAW 264.7 cells. The test can be described thus: TNF-α assay. It counts as cell-based. The conditions noted are these: Mus musculus, RAW264.7, 6 h, read-out: IC50 for inhibition of TNF-α RAW 264.7.
Test [4] deals with TNF-α production in LPS stimulated J774A.1 cells. Kind of test: TNF-α assay. It counts as cell-based. The following applies: Mus musculus, J774.A1, 6 h, read-out: IC50 for inhibition of TNF-α J774A.1. The procedure, abridged:
(§2)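 Cells cultured in DMEM with heat-inactivated 10 % FBS, penicillin and streptomycin at 37 °C, 5 % CO2. Test compound in DMSO/water is added at several concentrations for 1 h, then LPS (E. coli 026:B6) 1 µg/mL is added. Incubation runs 6 h for TNF-α and 12 h for IL-1ß. Supernatant cytokine is measured by mouse sandwich ELISA at 450 nm, with curcumin and dexamethasone as standards. Triplicates.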

Test [5] has as its system IL-1ß production in LPS stimulated RAW 264.7 cells. The test can be described thus: IL-1ß assay. It counts as cell-based. The following applies: Mus musculus, RAW264.7, 12 h, read-out: IC50 for inhibition of IL-1β RAW 264.7. The procedure, abridged:
as §2

The test system of test [6] is IL-1ß production in LPS stimulated J774A.1 cells. Kind of test: IL-1ß assay. It is filed as cell-based. The conditions noted are these: Mus musculus, J774.A1, 12 h, read-out: IC50 for inhibition of IL-1β J774A.1.
The test system of test [7] is NO release in LPS stimulated RAW 264.7 cells. The test can be described thus: NO inhibitory assay. It counts as cell-based. The following applies: Mus musculus. In a few lines:
(§3)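 Cells are kept in DMEM with 10 % heat-inactivated FBS and antibiotics under 5 % CO2 at 37 °C. They are pretreated 1 h with varied concentrations of test compound (DMSO/water), then stimulated with 1 µg/mL LPS (E. coli 026:B6) for 24 h at 37 °C. Supernatant is mixed 1:1 with modified Griess reagent for 30 min and read at 540 nm. Curcumin and L-NAME serve as standards. Triplicates.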

Test [8] relates to NO release in LPS stimulated J774A.1 cells. Kind of test: NO inhibitory assay. It is filed as cell-based. The following applies: Mus musculus, J774.A1, 24 h, read-out: IC50 for NO inhibition J774A.1. In a few lines: as §3
The mark [9] stands for this setting: RAW264.7, 24 h, read-out: IC50 for NO inhibition RAW 264.7.
The mark [10] stands for this setting: RAW264.7, read-out: IC50 for NO inhibition, range over both cells.

On to `C[C@@H]1C[C@H]2[C@@H]3CCC4=CC(=O)C=C[C@]4(C)[C@@]3(F)[C@@H](O)C[C@]2(C)[C@@]1(O)C(=O)CO` [Dexamethasone, reference compound], for which, in test [1] (5 mg/kg p.o.), the “reduction of TNF-α production” value is recorded as 75.8% and the TNF-α plasma level is 394 pg/mL. For the same compound, in test [2] (5 mg/kg p.o.), the “reduction of IL-1ß production” value is 63.0% and the IL-1ß plasma level was 338 pg/mL.

Regarding `CCOC(=O)c1cc(O)c(O)c(O)c1` [compound 3, ethyl gallate], the IC50 (in general, the concentration that gives 50% inhibition) was 17.3 ± 4.61 µM in test [3], 23.4 ± 2.67 µM in test [4], 36.9 ± 3.35 µM in test [5] and 39.5 ± 2.86 µM in test [6].

In the case of `CC(/C=C/C=C(\C)C(=O)O)=C\C=C\C=C(C)\C=C\C=C(/C)C(=O)O` [compound 4, crocetin], the IC50 in test [7] (setting [9]) was 23.4 ± 2.62 µM; in test [7] (setting [10]), 23.4 to 25.6 µM; in test [8] it was 25.6 ± 2.47 µM; in test [3], 20.4 ± 2.48 µM; in test [4], 22.2 ± 3.83 µM; in test [5], 35.4 ± 2.34 µM. For the same compound, the 50% inhibitory concentration (IC50) in test [6] came out at 41.1 ± 1.69 µM. In test [1] (40 mg/kg p.o.), the “reduction of TNF-α production” value is reported as 43.6%. Further, the TNF-α plasma level in test [1] (40 mg/kg p.o.) is given as 914 pg/mL. Moreover, the “reduction of IL-1ß” value in test [2] (40 mg/kg p.o.) amounted to 39.8%. This compound came in with an IL-1ß plasma level in test [2] (40 mg/kg p.o.) of 549 pg/mL.

`O=C(O)/C=C/c1ccc(O)c(O)c1` [compound 7, Caffeic acid]: the IC50 in test [7] (setting [9]) was determined as 19.2 ± 4.97 µM; in test [8], 78 ± 3.94 µM; in test [3] it was 45 ± 1.93 µM; in test [4], 49.6 ± 1.33 µM; in test [5] it was 59.3 ± 2.94 µM; in test [6], 62.3 ± 2.94 µM.

With `O=C(O)c1cc(O)c(O)c(O)c1` [compound 10, gallic acid], the IC50 in test [3] worked out at 23.8 ± 2.14 µM; in test [4], 29.3 ± 3.12 µM; in test [5], 42.1 ± 3.62 µM; in test [6], 47.6 ± 1.67 µM.

`CC/C=C\C[C@H]1C(=O)CC[C@@H]1CC(=O)O` [compound 11, jasmonic acid]: the 50% inhibitory concentration (IC50) is 29.4 ± 1.65 µM in test [7] (setting [9]); 21.3 to 29.4 µM in test [7] (setting [10]); 21.3 ± 1.35 µM in test [8]; 39.4 ± 2.85 µM in test [3]; 41.4 ± 1.67 µM in test [4]; 57.9 ± 0.61 µM in test [5]. In addition, the IC50 in test [6] amounted to 59.2 ± 2.25 µM. Also, in test [1] (40 mg/kg p.o.), the “reduction of TNF-α production” value is 48.9%. Further, the TNF-α plasma level in test [1] (40 mg/kg p.o.) was 830 pg/mL. For the same compound, the “reduction of IL-1ß” value in test [2] (40 mg/kg p.o.) is 54.2%. In test [2] (40 mg/kg p.o.), the IL-1ß plasma level turned out to be 418 pg/mL.

Regarding `N[C@@H](Cn1ccc(=O)c(O)c1)C(=O)O` [compound 12, L-mimosine], the IC50 in test [7] (setting [9]) was 19.2 ± 1.53 µM; in test [7] (setting [10]) it was 19.2 to 21.2 µM; in test [8], 21.2 ± 1.36 µM; in test [3], 25.2 ± 2.48 µM; in test [5], 64.2 ± 2.53 µM; in test [6] it was 65.8 ± 1.86 µM. The “reduction of TNF-α production” value in test [1] (40 mg/kg p.o.) was determined as 60.7%. The same compound displayed a TNF-α plasma level in test [1] (40 mg/kg p.o.) of 639 pg/mL. The “reduction of IL-1ß” value in test [2] (40 mg/kg p.o.) is reported as 16.3%. In test [2] (40 mg/kg p.o.), this compound showed an IL-1ß plasma level of 763 pg/mL.

On to `CC(/C=C/C=C(\C)C(=O)O[C@@H]1O[C@H](CO[C@@H]2O[C@H](CO)[C@@H](O)[C@H](O)[C@H]2O)[C@@H](O)[C@H](O)[C@H]1O)=C\C=C\C=C(C)\C=C\C=C(/C)C(=O)O[C@@H]1O[C@H](CO[C@@H]2O[C@H](CO)[C@@H](O)[C@H](O)[C@H]2O)[C@@H](O)[C@H](O)[C@H]1O` [compound 14, crocin], for which the 50% inhibitory concentration (IC50) in test [7] (setting [9]) was 27.2 ± 4.51 µM; in test [7] (setting [10]), 27.2 to 31.5 µM; in test [8] it was 31.5 ± 1.25 µM; in test [3], 22.4 ± 1.08 µM; in test [4], 25.2 ± 2.56 µM; in test [5], 29.2 ± 3.69 µM. Further, the IC50 in test [6] stood at 31.2 ± 2.64 µM. Moreover, the “reduction of TNF-α production” value in test [1] (40 mg/kg p.o.) was found to be 48.4%. This compound also displayed a TNF-α plasma level in test [1] (40 mg/kg p.o.) of 836 pg/mL. Further, the “reduction of IL-1ß” value in test [2] (40 mg/kg p.o.) is recorded as 50.2%. The same compound returned an IL-1ß plasma level in test [2] (40 mg/kg p.o.) of 456 pg/mL.
